Source: ChEMBL document CHEMBL1165928, “Synthesis and structure-activity relationships of 2-acylamino-4,6-diphenylpyridine derivatives as novel antagonists of GPR54” (Bioorg Med Chem, 2010)

Assays:
KiSS-1 receptor [1] = target: T1, KiSS-1 receptor (Homo sapiens, UniProt Q969F8); test: Displacement of [125I]metastin(40-54) from human GPR54 receptor expressed in CHO cells after 60 mins by scintillation counting; format: cell-based
Procedure, shortened: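 Membranes came from CHO h175-KB34 cells stably expressing human GPR54, harvested at ≤50% confluency, homogenized with protease inhibitors, pelleted and stored at −80 °C. Binding used 135 pM 125I-metastin(40-54) in pH 7.4 Tris/Mg acetate/EGTA buffer with 1 mg/ml BSA, 60 min at 25 °C. Samples were filtered on 0.3% PEI-treated GF/C plates, washed three times, and filter radioactivity was counted.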

KiSS-1 receptor [2] = target: T1, KiSS-1 receptor; test: Antagonist activity at human GPR54 receptor expressed in CHO cells assessed as inhibition of metastin(40-54)-induced intracellular calcium mobilization by FLIPR assay; format: functional, cell-based
Procedure, shortened: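 Human GPR54 cell lines h175-KB33 and h175-16 were plated at 30,000 cells/well and cultured overnight. They were loaded 60 min at 37 °C with Fluo-3AM, 1.25 mM probenecid and 0.04% Pluronic F-127 in pH 7.4 Hepes salt buffer with 0.1% BSA, then washed. Ca2+ was read by FLIPR. Agonist was metastin(40-54) at 30 nM (h175-KB33) or 100 pM (h175-16).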

KiSS-1 receptor [3] = target: T1, KiSS-1 receptor; conditions: CHO, 10 uM

T1 sequence (Q969F8 whole entry): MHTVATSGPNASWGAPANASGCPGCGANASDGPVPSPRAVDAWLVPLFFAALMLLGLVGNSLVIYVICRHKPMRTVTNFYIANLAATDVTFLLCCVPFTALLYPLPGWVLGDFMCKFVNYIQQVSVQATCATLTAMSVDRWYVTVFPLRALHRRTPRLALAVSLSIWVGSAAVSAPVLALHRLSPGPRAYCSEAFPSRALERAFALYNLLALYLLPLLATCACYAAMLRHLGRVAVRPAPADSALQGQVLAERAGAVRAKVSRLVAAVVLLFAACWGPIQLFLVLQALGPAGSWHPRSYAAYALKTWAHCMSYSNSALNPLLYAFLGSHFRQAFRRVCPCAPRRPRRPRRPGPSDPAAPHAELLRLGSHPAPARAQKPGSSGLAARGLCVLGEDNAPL

SMILES | IC50 (KiSS-1 receptor [1]) [nM] | IC50 (KiSS-1 receptor [2]) [nM] | inhibition (KiSS-1 receptor [3]) [%]
N#Cc1c(-c2ccccc2C(=O)NCCN)cc(-c2ccccc2O)nc1NC(=O)c1cccs1 | 33000 |  | 
N#Cc1c(-c2ccc(C(=O)NCCN)cc2)cc(-c2ccccc2O)nc1NC(=O)c1cccs1 | 120 |  | 
N#Cc1c(-c2cccc(NC(=O)CCN)c2)cc(-c2ccc(F)cc2O)nc1NC(=O)c1cccs1 | 7.4 | 3600 | 
CC(C)(CN)CNC(=O)c1cccc(-c2cc(-c3ccc(F)cc3O)nc(NC(=O)c3ccco3)c2C#N)c1 | 11 | 2500 | 
N#Cc1c(-c2cccc(NC(=O)CN)c2)cc(-c2ccccc2O)nc1NC(=O)c1cccs1 | 51 | 2800 | 
CC(C)(CN)NC(=O)c1cccc(-c2cc(-c3ccccc3O)nc(NC(=O)c3ccco3)c2C#N)c1 | 15 |  | 
COc1ccc(C(=O)Nc2nc(-c3ccccc3O)cc(-c3cccc(C(=O)NC(C)(C)CN)c3)c2C#N)cc1 | 32 |  | 
COc1ccc(-c2cc(-c3cccc(NC(=O)CCN)c3)c(C#N)c(NC(=O)c3ccccc3)n2)c(O)c1 | 120 |  | 
N#Cc1c(-c2cccc(NC(=O)CCN)c2)cc(-c2ccc(Cl)cc2O)nc1NC(=O)c1cccs1 | 9.8 | 4100 | 
N#Cc1c(-c2cccc(C(=O)NCCN)c2)cc(-c2ccccc2O)nc1NC(=O)c1cccs1 | 45 | 5100 | 
COc1ccccc1C(=O)Nc1nc(-c2ccccc2O)cc(-c2cccc(C(=O)NCCN)c2)c1C#N | 45 |  | 
COc1ccc(O)c(-c2cc(-c3cccc(NC(=O)CCN)c3)c(C#N)c(NC(=O)c3cccs3)n2)c1 | 480 |  | 
N#Cc1c(-c2cccc(C(=O)O)c2)cc(-c2ccccc2O)nc1NC(=O)c1cccs1 | 9900 |  | 
N#Cc1c(-c2cccc(NC(=O)CCCN)c2)cc(-c2ccccc2O)nc1NC(=O)c1cccs1 | 34 | 1400 | 
N#Cc1c(-c2cccc(NC(=O)CCN)c2)cc(-c2ccc(Br)cc2O)nc1NC(=O)c1cccs1 | 19 | 6300 | 
Cc1ccc(-c2cc(-c3cccc(NC(=O)CCN)c3)c(C#N)c(NC(=O)c3cccs3)n2)c(O)c1 | 12 | 910 | 
N#Cc1c(-c2cccc(N)c2)cc(-c2ccccc2O)nc1NC(=O)c1cccs1 | 2100 |  | 
N#Cc1c(-c2cccc(NC(=O)CCN)c2)cc(-c2ccccc2O)nc1NC(=O)c1cccs1 | 21 | 1100 | 
COc1ccc(C(=O)Nc2nc(-c3ccccc3O)cc(-c3cccc(C(=O)NCCN)c3)c2C#N)cc1 | 31 |  | 
N#Cc1c(-c2cccc(NC(=O)CCN)c2)cc(-c2ccc(F)cc2O)nc1NC(=O)c1ccco1 | 3.7 | 460 | 
N#Cc1c(-c2cccc(NC(=O)CCN)c2)cc(-c2cc(Cl)ccc2O)nc1NC(=O)c1cccs1 | 490 |  | 
N#Cc1c(-c2cccc(CN)c2)cc(-c2ccccc2O)nc1NC(=O)c1cccs1 | 570 |  | 
COc1ccccc1C(=O)Nc1nc(-c2ccccc2O)cc(-c2cccc(C(=O)NC(C)(C)CN)c2)c1C#N | 32 |  | 
COc1ccccc1-c1cc(-c2cccc(N)c2)c(C#N)c(NC(=O)c2cccs2)n1 | > 30000 |  | 
N#Cc1c(-c2cccc(C(=O)NCCN)c2)cc(-c2ccccc2O)nc1NC(=O)c1ccco1 | 14 |  | 
N#Cc1c(-c2cccc(NC(=O)CCN)c2)cc(-c2ccccc2O)nc1NC(=O)c1ccccc1 | 51 | 24000 | 
N#Cc1c(-c2cccc(NC(=O)CCN)c2)cc(-c2ccccc2N)nc1NC(=O)c1ccccc1 | 890 |  | 
Cc1c(-c2ccccc2O)nc(NC(=O)c2ccco2)c(C#N)c1-c1cccc(NC(=O)CCN)c1 | 1200 |  | 
N#Cc1c(-c2cccc(C(=O)NCCN)c2)cc(-c2ccc(F)cc2O)nc1NC(=O)c1ccco1 | 8 | 660 | 
N#Cc1c(-c2cccc(CO)c2)cc(-c2ccccc2O)nc1NC(=O)c1cccs1 | 1500 |  | 58
